Consider 14 compounds from ChEMBL document CHEMBL4043094, “Azobenzene-containing photoswitchable proteasome inhibitors with selective activity and cellular toxicity” (Bioorg Med Chem, 2017).

Data set [1] in a line: Inhibition of caspase-like activity of 20S proteasome in rabbit 20S proteasome pre-incubated for 10 mins before Suc-Leu-Leu-Val-Tyr-AMC substrate addition and measured after 2 hrs by fluorescence assay. On the set-up: species or system Oryctolagus cuniculus. In outline:
(§1)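 IC50 (nM) was determined for each compound twice: in its non-irradiated form and again after light irradiation.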

A short description of data set [2]: Inhibition of chymotrypsin-like activity of 20S proteasome in rabbit 20S proteasome pre-incubated for 10 mins before Suc-Leu-Leu-Val-Tyr-AMC substrate addition and measured after 2 hrs by fluorescence assay. Also on record: species or system Oryctolagus cuniculus. An outline of the steps: as §1
A further data set deals with MDA-MB-468. Nature of the data set: Cytotoxicity against human MDA-MB-468 cells incubated for 48 hrs by 7AAD dye based flow cytometry. The data set is classed as functional. The settings on record: MDA-MB-468, 48 h, read-out: LD50 (the source's name). In outline: (§2)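 Apoptosis dose-response over 48 h treatment. Each inhibitor was tested in two forms: the thermally adapted trans state and the cis photostationary state.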
On the technique in general: In flow cytometry, cells or beads pass a laser one at a time.

The next data set has as its system MCF-10A. Nature of the data set: Cytotoxicity against human MCF10A cells at 5000 nM incubated for 48 hrs by 7AAD dye based flow cytometry. The data set is classed as cell-based. Conditions: 5 µM.
The next data set relates to HCT-116. The experiment in a line: Cytotoxicity against human HCT116 cells incubated for 48 hrs by 7AAD dye based flow cytometry. The data set is classed as functional. The settings on record: HCT-116, 48 h, read-out: LD50 (the source's name). An outline of the steps: as §2
Data set [3] is described as follows: Stability in DMSO. Format: physicochemical.
A short description of data set [4]: Cytotoxicity against human MCF10A cells incubated for 48 hrs by 7AAD dye based flow cytometry. Conditions: read-out: LD50. The data set is classed as cell-based, MCF-10A.

In general, IC50 refers to the concentration that gives 50% inhibition. Low values mean higher potency, high ones lower potency. In the case of `Cc1cc(C)cc(/N=N\c2cccc(C(=O)N[C@H](C(=O)N[C@@H](CC(C)C)B3OC4C[C@@H]5C[C@@H](C5(C)C)[C@]4(C)O3)[C@@H](C)O)c2)c1` (stereo not given in full), the IC50 in data set [1] was 1630 nM; in data set [2], 249 nM.

On to `Cc1cc(C)cc(/N=N\c2ccc(C[C@H](NC(=O)OC(C)(C)C)C(=O)N[C@@H](CC(C)C)B3OC4C[C@@H]5C[C@@H](C5(C)C)[C@]4(C)O3)cc2)c1` (stereo not given in full), for which the IC50 in data set [1] was 214 nM; in data set [2], 41 nM.

Regarding `CC(C)C[C@H](NC(=O)[C@H](Cc1ccc(/N=N/c2ccc(-c3ccccc3)cc2)cc1)NC(=O)OC(C)(C)C)B1OC2C[C@@H]3C[C@@H](C3(C)C)[C@]2(C)O1` (stereo not given in full), the figures for the CC50 in the data set on MDA-MB-468 and with HCT-116 were 246 nM and 1030 nM, respectively. For the same compound, the values for the 50% inhibitory concentration (IC50) in data set [1] and in data set [2] were 460 nM and 11 nM, respectively. Further, in the data set on MCF-10A, the Activity entry was “Non-Toxic”.

For the compound `CC(C)C[C@H](NC(=O)[C@@H](NC(=O)c1cccc(/N=N\c2ccccc2)c1)[C@@H](C)O)B1OC2C[C@@H]3C[C@@H](C3(C)C)[C@]2(C)O1` (stereo not given in full), the IC50 in data set [1] was 759 nM; in data set [2] it was 84 nM.

Consider `CC(C)C[C@H](NC(=O)[C@H](Cc1ccc(/N=N/c2ccccc2)cc1)NC(=O)OC(C)(C)C)B1OC2C[C@@H]3C[C@@H](C3(C)C)[C@]2(C)O1` (stereo not given in full), for which the IC50 was 107 nM in data set [1] and 10 nM in data set [2].

`CC(C)C[C@H](NC(=O)[C@H](Cc1ccc(/N=N\c2ccc(-c3ccccc3)cc2)cc1)NC(=O)OC(C)(C)C)B1OC2C[C@@H]3C[C@@H](C3(C)C)[C@]2(C)O1` (stereo not given in full) showed a Stability in data set [3] of more than 48 h. Also, the CC50 with MDA-MB-468 was 144 nM; in the data set on HCT-116, 212 nM. For the same compound, the IC50 in data set [1] worked out at 303 nM; in data set [2] it was 54 nM. Further, the CC50 at 48 h in data set [4] came to 683 nM.

Turning to `CC(C)C[C@H](NC(=O)[C@@H](NC(=O)c1cccc(/N=N/c2ccc(-c3ccccc3)cc2)c1)[C@@H](C)O)B1OC2C[C@@H]3C[C@@H](C3(C)C)[C@]2(C)O1` (stereo not given in full), the figures for the IC50 in data set [1] and in data set [2] were 498 nM and 22 nM, respectively.

Regarding `Cc1cc(C)cc(/N=N/c2cccc(C(=O)N[C@H](C(=O)N[C@@H](CC(C)C)B3OC4C[C@@H]5C[C@@H](C5(C)C)[C@]4(C)O3)[C@@H](C)O)c2)c1` (stereo not given in full), the IC50 in data set [1] worked out at 1620 nM; in data set [2], 55 nM.

As to `Cc1cc(C)cc(/N=N/c2ccc(C[C@H](NC(=O)OC(C)(C)C)C(=O)N[C@@H](CC(C)C)B3OC4C[C@@H]5C[C@@H](C5(C)C)[C@]4(C)O3)cc2)c1` (stereo not given in full), the IC50 worked out at 211 nM in data set [1] and 53 nM in data set [2].

Regarding `CC(C)C[C@H](NC(=O)[C@@H](NC(=O)c1cccc(/N=N/c2ccccc2)c1)[C@@H](C)O)B1OC2C[C@@H]3C[C@@H](C3(C)C)[C@]2(C)O1` (stereo not given in full), the IC50 in data set [1] is 868 nM; in data set [2], 17 nM.

As to `CC(C)C[C@H](NC(=O)[C@@H](NC(=O)c1cccc(/N=N\c2ccc(-c3ccccc3)cc2)c1)[C@@H](C)O)B1OC2C[C@@H]3C[C@@H](C3(C)C)[C@]2(C)O1` (stereo not given in full), the IC50 in data set [1] was found to be 727 nM; in data set [2], 29 nM.

For the compound `CC(C)C[C@H](NC(=O)[C@H](Cc1ccc(/N=N\c2ccccc2)cc1)NC(=O)OC(C)(C)C)B1OC2C[C@@H]3C[C@@H](C3(C)C)[C@]2(C)O1` (stereo not given in full), the IC50 in data set [1] turned out to be 110 nM; in data set [2], 12 nM.

`CC(C)C[C@H](NC(=O)[C@H](Cc1ccccc1)NC(=O)c1cnccn1)B(O)O` [BORTEZOMIB]: the IC50 stood at 76 nM in data set [1] and 5 nM in data set [2].

Regarding `CC(C)C[C@H](NC(=O)[C@@H](NC(=O)c1cccc(-c2ccccc2)n1)[C@@H](C)O)B(O)O` [DELANZOMIB], the results for the IC50 in data set [1] and in data set [2] were 59 nM and 10 nM, respectively.
